# Compound activity from PubChem BioAssay.
# DSG3 Ab inh: blocks pemphigus antibody binding to human desmoglein-3 | P32926 | DSG3-coupled beads, scFv-anti-DSG3-GFP binding, flow cytometry; hits give low values | binding (percent of control), % at 10 µM | 310,000 compounds, 0.48% hits;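 active = binding more than 3 SD below its plate's average and above zero; inconclusive = below that plate limit but binding exactly zero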;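 also: hits lower antibody fragment binding to DSG3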
# RanGTP-Imp inh: inhibitors of RanGTP-importin-beta interaction, primary screen, biochemical, FRET, CFP-Ran, YFP-importin-beta, homogeneous; cell-free CFP-Ran/YFP-importin-beta FRET ratio; inhibition, % (test concentration not listed); 300,000 compounds, 1.1% hits;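 active = more than half of the replicate wells show a fall in the fluorescence ratio signal beyond about 16%, limit read from the data, passing the limit was not always enough; inconclusive = exactly half of the replicate wells pass the set limit; inactive = fewer than half of replicates pass the limit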;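 also: 0% = DMSO wells and 100% = Ran loaded with GDP instead of GTP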
# Runt-CBFb FRET: Runt domain-CBFb interaction inhibition. Q01196+Q13951. Cerulean-Runt/Venus-CBFb FRET ratio 530/480, 1 h. inhibition, % at 20 µM. 220,000 compounds, 0.46% hits;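 active = inhibition over about 50% at 20 µM in the single-dose screen, limit read from the data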;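 also: 0% = DMSO wells and 100% = excess unlabeled CBFb competitor control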
# Target sequence (Q01196 whole entry, looked up, the tested form may be a part): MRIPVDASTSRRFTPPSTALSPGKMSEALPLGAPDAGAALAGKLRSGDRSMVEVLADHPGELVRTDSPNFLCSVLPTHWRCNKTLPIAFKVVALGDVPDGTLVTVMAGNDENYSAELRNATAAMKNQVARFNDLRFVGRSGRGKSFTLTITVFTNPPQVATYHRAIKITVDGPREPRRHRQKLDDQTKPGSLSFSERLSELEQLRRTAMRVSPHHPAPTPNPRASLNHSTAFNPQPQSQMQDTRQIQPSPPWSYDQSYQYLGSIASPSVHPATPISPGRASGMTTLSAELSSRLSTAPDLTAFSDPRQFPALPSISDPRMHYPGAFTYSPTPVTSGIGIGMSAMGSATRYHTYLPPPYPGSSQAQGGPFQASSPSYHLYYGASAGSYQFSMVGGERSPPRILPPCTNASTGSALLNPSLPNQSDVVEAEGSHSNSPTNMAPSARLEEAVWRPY
# Target sequence (Q13951 whole entry, looked up, the tested form may be a part): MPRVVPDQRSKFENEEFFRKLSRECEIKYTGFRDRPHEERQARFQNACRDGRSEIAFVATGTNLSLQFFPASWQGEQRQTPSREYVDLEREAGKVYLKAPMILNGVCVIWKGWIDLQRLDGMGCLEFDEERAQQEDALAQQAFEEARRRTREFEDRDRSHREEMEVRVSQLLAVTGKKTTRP
#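 Assay system: Cerulean-tagged RUNX1 Runt domain (FRET donor) fusion protein / Amount: 100 nM each of Venus-CBFb and Cerulean-Runt domain / Medium: Tris buffer pH 7.5 with salts and BSA / Also added: Venus-CBFb 100 nM / Schedule: 1 h complex formation plus 1 h compound treatment, room temperature / Signal: FRET fluorescence / Read-out: loss of energy transfer signal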
# Runt-SMMHC FRET: inhibitors of human RUNX1 Runt domain binding to CBFb-SMMHC; AID 1434; Cerulean-Runt/Venus-CBFb-SMMHC FRET ratio 530/480, 1 h; Q01196+Q13951; 220,000 compounds, 0.74% hits; inhibition, % at 20 µM;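 active = mean inhibition across duplicate retests at 20 µM reaching about 50%, limit read from the data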;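 also: 0% = DMSO wells and 100% = wells with excess untagged CBFb-SMMHC; inhibitors lower the FRET ratio by blocking Runt binding to CBFb-SMMHC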
# p-CIP stab down: p/CIP protein destabilization. Q05BA5. F442A p/CIP-EGFP cells, EGFP fluorescence, 16 h. decrease of EGFP signal, % at 10 µM. 290,000 compounds, 0.01% hits;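 active = EGFP signal decrease of at least 30% at 10 µM or well 3 SD below plate mean, unless failing retest; inactive = the rest, including hits failing retest or dose response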
# Hck Nef HTS: inhibitors of human Hck kinase activated by Nef; P08631; Recombinant Hck-YEEI plus Nef, Z-Lyte FRET kinase assay; inhibition, % at 20 µM; 220,000 compounds, 0.68% hits; AID 463187;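 active = Hck-Nef kinase inhibition above about 50%, limit read from the data; inactive = inhibition below that limit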;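 also: 0% = DMSO with Hck plus Nef and 100% = Hck alone without Nef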
# Starred values were filed as active, the others as inactive; ? = inconclusive; nt = no result shown. A selection: hits, their analogues and other compounds. The true share with any hit is near 2.1%.
SMILES,DSG3 Ab inh,RanGTP-Imp inh,Runt-CBFb FRET,Runt-SMMHC FRET,p-CIP stab down,Hck Nef HTS
Cc1cccc(-n2c(O)c(C=Nc3ccccc3O)c3ccccc3c2=O)n1,100.3,30.2*,0.6,7.3,-13.3,2.7
O=C(CSc1ccc(-c2ccc3c(c2)OCO3)nn1)Nc1nccs1,94.6*,2.5,-6.7,-8.8,7.6,4.8
Cc1cccn2c(=O)c3cc(C(=O)NC4CCCC4)sc3nc12,93.8,-0.8,nt,nt,-7.1,nt
Cc1ccc(/C=N/NC(=O)c2nnn(-c3nonc3N)c2-c2cccs2)cc1,99.4,189.5*,nt,nt,-1.6,nt
Cc1cccn2c(=O)c3cc(C#N)c(=NC(=O)c4ccco4)n(Cc4ccco4)c3nc12,112.6,119.9*,9.6,88.1*,-0.8,22.5
CCNC(=O)NC(=O)COC(=O)c1ccccc1SCC(=O)NC(=O)NCC,109.6,9.5,4.6,17.8,-14.0,109.3*
N#CC1=C(N)OC2=C(CCc3ccccc32)C1c1ccccc1Cl (configuration not stated),111.8,3.9,12.2,29.5,-8.1,1.2
COCCNC(=O)C(C#N)c1nc2ccccc2nc1N1CCCCCC1 (configuration not stated),95.5,71.9*,44.0,51.3*,-4.6,1.0
Cc1cccc(-n2c(O)c(C=Nc3cc(O)ccc3C)c3ccccc3c2=O)n1,106.2,-2.0,-23.8,-30.0,-4.3,0.3
COc1ccc(OC)c(C2C3=C(CCCC3=O)Nc3c2c(=O)n(C)c(=O)n3C)c1 (configuration not stated),97.9,2.8,33.1,72.7*,-1.3,6.2
CN(C(=O)c1ccccc1C(=O)OCC(=O)c1ccc(Br)cc1)c1ccccc1,107.2,nt,nt,nt,nt,nt
CC(C)c1cc(NCCN2CCOCC2)n2c(nc3ccccc32)c1C#N,99.3,nt,nt,nt,nt,nt
COc1ccc(C2C(C#N)=C(N)Oc3c2sc2nc(C)cc(C)c32)cc1 (configuration not stated),96.6,2.4,-8.2,-18.2,1.8,-4.8
Cc1ccccc1-c1cc(C(=O)NCC2CC2)nn1CC1CC(c2cccc([N+](=O)[O-])c2)=NO1 (configuration not stated),97.8,nt,nt,nt,nt,nt
c1cc(CNCCN2CCNCC2)ccn1,58.0*,nt,nt,nt,nt,nt
O=C(NC(NNc1ccc([N+](=O)[O-])cc1)(C(F)(F)F)C(F)(F)F)c1ccccc1Cl,111.6,23.1*,-1.4,-6.7,-5.2,-1.0
COc1cccc(C(=O)NN2CC(O)=C(c3nc4ccccc4s3)C2=N)c1,100.8,2.1,-3.9,2.0,-2.0,0.4
COc1ccc(C2C(C#N)=C(N)Oc3cc(C)n(Cc4ccco4)c(=O)c32)cc1 (configuration not stated),103.0,-5.5,8.7,4.5,18.0,-1.6
O=S(=O)(N/N=C\c1ccc2c(c1)OCO2)c1ccc(F)cc1,102.5,2.7,nt,nt,-7.8,nt
CC(C)N1CCc2c(sc(NC(=O)c3ccc(S(=O)(=O)N(C)CC4CCCO4)cc3)c2C(N)=O)C1 (configuration not stated),106.7,71.9*,nt,nt,-9.7,nt
COc1ccc(NS(=O)(=O)N2CCCCC2)cc1,94.9,nt,nt,nt,nt,nt
Cc1ccc(CNc2ccc3c(c2)ncn3C(C)(C)C)cc1,100.4,36.1*,6.7,43.0,7.3,15.3
Cc1cccc(NC(=O)CN2C(=O)S/C(=C\c3ccc(O)c([N+](=O)[O-])c3)C2=O)c1,110.8,-6.5,-8.5,0.2,7.7,61.0*
COc1cccc2cc(-c3nc4ccccc4[nH]3)c(=O)oc12,84.0,-16.5,nt,nt,-10.6,nt
COc1ccc(N2CCN(C(=O)c3sc4nc(-c5ccc(F)cc5)cn4c3C)CC2)cc1,27.4*,-3.8,0.5,-3.2,-1.4,0.5
SMILES,DSG3 Ab inh,RanGTP-Imp inh,Runt-CBFb FRET,Runt-SMMHC FRET,p-CIP stab down,Hck Nef HTS
O=c1oc(Cc2ccccc2)nc2ccccc12,97.8,0.4,nt,nt,5.6,nt
COc1cc(/C=N\NC(=O)c2ccc(-c3ccccc3)cc2)ccc1OCC(N)=O,104.2,-0.8,nt,nt,4.2,nt
O=C(NCCN1CCOCC1)c1c(O)nc2ccccn2c1=O,99.9,2.7,nt,nt,-0.2,nt
CCCN(C(=O)CCNC(=O)Cn1cnc2ccccc2c1=O)c1cccc(Cl)c1,97.6,-6.8,nt,nt,-12.7,nt
O=C(CN1C(=O)CSc2ccc(S(=O)(=O)N3CCOCC3)cc21)NCCCN1CCOCC1,107.7,151.4*,-0.8,-1.8,-13.2,16.8
FC(F)Oc1ccc(NC(=S)NCc2ccccc2)cc1,97.2,3.2,-0.4,1.3,-3.7,-0.4
CN1CCc2c(C#N)c(N3CCOCC3)nc(NCC3CCCO3)c2C1 (configuration not stated),97.5,70.5*,32.6,6.3,-1.9,10.6
CCOc1ccc(NS(=O)(=O)c2ccc(-c3coc(C)n3)cc2)cc1,104.7,3.8,nt,nt,-12.4,nt
CCc1nc(SCC(=O)c2ccc3c(c2)OCCO3)c2ccccc2n1,105.1,11.6,29.2,55.8*,-6.3,1.7
Cc1ccc(NC(=O)COC(=O)C(NS(=O)(=O)c2ccc(Cl)cc2)C(C)O)c(Br)c1 (configuration not stated),53.4*,4.9,-4.0,6.3,-6.3,-23.1
O=C(CSc1nccc(-c2ccc(Br)cc2)n1)NCCc1ccccc1,69.0*,9.2,-4.3,-0.5,-0.9,-0.6
N#Cc1cc(NC(=O)c2ccc(F)cc2)c(=O)n2c1[nH]c1ccccc12,nt,25.7*,-2.8,-13.2,-7.8,22.6
CC(=O)N/N=C(/C)c1ccc(NC(=O)c2csc(C)c2C)cc1,nt,-9.4,nt,nt,-0.3,nt
CCC(=O)Nc1nnc(/C=C/c2ccc(OC)cc2)s1,nt,1.0,-2.2,0.6,-17.0,2.5
Cc1ccc(O)c(NC(=O)CSc2ccc(Cl)cc2)c1,3.0*,-11.2,0.4,-4.6,1.0,-7.7
Cc1ccc(Nc2[nH]c(=O)c3ccccc3c2C(=O)c2ccccc2)cc1,nt,27.4*,nt,nt,nt,nt
CNc1nc(-c2ccc(S(=O)(=O)N3CCCCC3)cc2)cs1,81.7*,nt,nt,nt,nt,nt
Cc1csc(NC(=O)CSc2nccn2C)n1,103.9,1.1,nt,nt,1.0,nt
C=CCN1C(=O)/C(=C2/Sc3ccccc3N2CCCS(=O)(=O)O)SC1=S,99.5,45.5*,66.0*,65.3*,-0.1,6.5
CC1CCc2[nH]c3ccc(C(=O)N(C)CC(=O)Nc4ccccc4Br)cc3c2C1 (configuration not stated),100.2,10.3,nt,nt,nt,nt
Cc1[nH][nH]c(=O)c1C=NCc1ccc(Cl)cc1,80.1,-1.8,1.5,-3.0,-1.4,-8.7
COc1cc(/C=C(\C#N)C(=O)c2ccc(O)c(O)c2)cc(I)c1O,103.6,nt,nt,nt,nt,nt
